Measurements published in the array DNA melting data of Ke et al. (doi:10.1101/2024.01.08.574731).

Experiments:
[1] = folding enthalpy; higher = less favourable; fluorescence melt of hairpins on a sequencing array, two-state fit; conditions: sodium 0.088 M
Method in brief: (§1)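 Cy3 signals were normalised both to pre-quench Cy3 and to control constructs. They came from library hairpins carrying annealed Cy3 and quencher oligos on a sequenced MiSeq flow cell, imaged in 50 mM Na-HEPES pH 8.0, 25 mM NaCl, in 2.5 °C steps up to 60 °C. Bootstrapped two-state fits gave melting temperature and folding enthalpy, and four replicates were combined by inverse variance. Fitted temperatures were then raised by 9.35 °C to match UV melts.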

[2] = melting temperature; fluorescence melt of hairpins on a sequencing array, two-state fit, raised by 9.35 °C to match UV melts; conditions: sodium 0.088 M
Method in brief: as §1

Row | Sequence | folding enthalpy [1] [kcal/mol] | Tm [2] [°C]
1 | GTTCACACGAAAGTGAAC (((..(((....)))))) | -23.8 | 49.2
2 | GTTGGTCGAAAGACAAAC (((.(((....))).))) | -26.5 | 48.5
3 | GTAAGGGAAACCTTAC ((((((....)))))) | -26.2 | 48
4 | GGAGACGGAAACATCTCC (((((.(....).))))) | -31.8 | 39.5
5 | CGGGCGGAAACGCCACCG ((((((....)))..))) | -9.3 | 42.4
6 | GCTAGCCGAAAGGCAGC (((.(((....)))))) | -21.7 | 58.1
7 | CGTATCCGGAAACGGACG (((..(((....)))))) | -13.8 | 32.5
8 | GATCTGTAACAGATC ((((((...)))))) | -33.5 | 48.6
9 | GCCTAGCGAAAGCTCGGC (((.(((....))).))) | -39.4 | 56.8
10 | GAGGCCCCGAAAGGGCTC (((..(((....)))))) | -14.1 | 50.7
11 | GAAGGGGCGAAAGCCTTC (((..(((....)))))) | -9.14 | 35.2
12 | GATCGTGTAGACGATC ((((((....)))))) | -39.8 | 59.6
13 | GTGGTACGAAAGTAACAC (((.(((....))).))) | -40.3 | 58.2
14 | GCCAACACGAAAGTGGGC (((..(((....)))))) | -24.9 | 52.7
15 | GATGGTGCGAAAGCAATC (((..(((....)))))) | -8.86 | 28.7
16 | GCGAACTCGAAAGAGCGC (((..(((....)))))) | -27.6 | 49.3
17 | GGCACCGAAAGGTTTGCC ((((((....)))..))) | -22.6 | 50.6
18 | GATCATGACCATGATC ((((((....)))))) | -41.5 | 55.2
19 | GATCCTATAGAGGATC ((((((....)))))) | -28.9 | 50.4
20 | GATCCTCCTGAGGATC ((((((....)))))) | -41.2 | 57.2
21 | GTGTTCGAAAGAACCCAC ((((((....)))..))) | -11.7 | 33.1
22 | GACAGCGGAAACGCCGTC (((.(((....))).))) | -18.6 | 50.6
23 | GCGCCGCGAAAGCAACGC (((..((....))..))) | -18.1 | 51.1

Row | Sequence | folding enthalpy [1] [kcal/mol] | Tm [2] [°C]
24 | GATCTGTTCCCAGATC ((((((....)))))) | -33.7 | 48.6
25 | GATCGCAAATGCGATC ((((((....)))))) | -40.5 | 68
26 | GCTAGGCGAAAGCGAAGC (((..((....))..))) | -15.8 | 35.3
27 | GCTCACGGAAACGTAAGC (((.(((....))).))) | -27.3 | 41.8
28 | GCGAGACGAAAGTCCCGC (((.(((....))).))) | -35.6 | 59
29 | GGAAATGGAAACACTTCC ((((.((....)).)))) | -31.5 | 30.2
30 | GCCTACGAAAGTAACGGC ((((((....)))..))) | -26.5 | 44
31 | GATCCGGGTACGGATC ((((((....)))))) | -36 | 67.9
32 | GGAAGCTCGAAAGAGTCC (((..(((....)))))) | -11.6 | 26.2
33 | GATCCGGCCCGGATC ((((((...)))))) | -30.7 | 58.9
34 | CGCTTCGGAAACGACGCG (((.(((....))).))) | -48.8 | 51.5
35 | GTAGGGGAAACCCTAC ((((((....)))))) | -36.7 | 55.4
36 | GCCACGGGAAACTGTGGC (((((.(....).))))) | -43.2 | 63.2
37 | GCACGTCGAAAGACTTGC (((.(((....))).))) | -40.6 | 51.1
38 | GGATGCGGAAACGCATTC (.(((((....))))).) | -19.2 | 54.5
39 | GGCAACTCGAAAGAGGCC (((..(((....)))))) | -22.7 | 48.8
40 | GCCTCGCGAAAGCGGGC (((.(((....)))))) | -16.4 | 67.7
41 | GGATGTCGAAAGACGTCC (((.(((....))).))) | -38.8 | 61
42 | GGGATGGAAACATCCC ((((((....)))))) | -41.4 | 60.7
43 | GGCCGCGAAAGCGCTGCC ((((((....)))..))) | -18.6 | 56.5
44 | GGCTGTGGAAACACGGCC (((.(((....))).))) | -46.6 | 60.8
45 | GATCTACAATAGATC ((((((...)))))) | -18.8 | 36.7
46 | GCACAACGAAAGTTTGC (((.(((....)))))) | -25.6 | 44.5

Row | Sequence | folding enthalpy [1] [kcal/mol] | Tm [2] [°C]
47 | GTTCCCGAAAGGGCAAC ((((((....))).))) | -14.7 | 40.4
48 | GACTCAGAAATGAGTC ((((((....)))))) | -35.9 | 54.5
49 | CATGGGAAACCATG (((((....))))) | -22.3 | 47.8
50 | GACGGCGAAAGCCTAGTC ((((((....)))..))) | -16.7 | 47.4
51 | GAGTCCGAAAGGAGCCTC ((((((....)))..))) | -14.3 | 34
52 | GCATGCGGAAACGCACAC (..((((....))))..) | -9.47 | 27.7
53 | AGGTGGAAACACCT (((((....))))) | -19.2 | 52.6
54 | GCGTCGCGAAAGCCAGGC ((.(.((....)).).)) | -10.6 | 33.8
55 | GCAAACGAAAGTTAATGC ((((((....)))..))) | -14.7 | 30.6
56 | GTGATCGAAAGATTCAC ((((((....))).))) | -24.1 | 43.4
57 | GTTAGCGAAAGCTGAAC ((((((....))).))) | -13.2 | 38.4
58 | GCTCTCCGAAAGGAAAGC (((.(((....))).))) | -28.4 | 46.5
59 | GCGCAGCGAAAGCTTAGC ((..(((....)))..)) | -9.17 | 40.5
60 | GTCGAACGAAAGTTGAC (((.(((....)))))) | -23.4 | 46.3
61 | GCAGGGCGAAAGCCGCGC ((..(((....)))..)) | -22.2 | 64.7
62 | GATCGAGTATCGATC ((((((...)))))) | -40.9 | 59.6
63 | GCCCGGCGAAAGCGGAGC ((.(.((....)).).)) | -14.8 | 54.8
64 | GATCCAGACTGGATC ((((((...)))))) | -36.9 | 52
65 | GATCAAGAAGTTGATC ((((((....)))))) | -28.2 | 43.9
66 | GATCTCAGTTGAGATC ((((((....)))))) | -34.5 | 54.2
67 | GCAGTGCGAAAGCAGCGC ((..(((....)))..)) | -17 | 59.7
68 | GATCCCAGCAGGGATC ((((((....)))))) | -34.6 | 66.3
69 | CGCGGACTAATCCGCG ((((((....)))))) | -38.3 | 65.9

Row | Sequence | folding enthalpy [1] [kcal/mol] | Tm [2] [°C]
70 | GCCCTCGAAAGAGGAGGC ((((((....)))..))) | -17 | 51.9
71 | GTGATGCGAAAGCACCAC (((.(((....))).))) | -29.2 | 54.2
72 | ACTGGGAAACCAGT (((((....))))) | -15.9 | 47.6
73 | CCAGGGAAACCTGG (((((....))))) | -20.6 | 53
74 | GCTGGGCGAAAGCCGGGC ((..(((....)))..)) | -19.3 | 55.6
75 | GTATGCGAAAGCACGTAC ((((((....)))..))) | -8.02 | 34.1
76 | GGTTCCGAAAGGAGACC ((((((....))).))) | -23.8 | 47.6
77 | GGTGCTGGAAACGGCACC (((((.(....).))))) | -45.8 | 62.9
78 | GGCTGCCGAAAGGCGCC (((.(((....)))))) | -18.9 | 68.3
79 | GCAGTGCGAAAGCAGAGC ((..(((....)))..)) | -11.6 | 50.9
80 | GATCTAGCTCTAGATC ((((((....)))))) | -33.1 | 45.2
81 | GGCCTAGCGAAAGCTGCC (((..(((....)))))) | -20.4 | 47.1
82 | GGTTAGCCGAAAGGCACC (((..(((....)))))) | -13.5 | 41.2
83 | GATCTGGGCCCAGATC ((((((....)))))) | -56.3 | 58.9
84 | GGATCCACGAAAGTGTCC (((..(((....)))))) | -12.4 | 28.4
85 | GCACGGCGAAAGCTATGC (((..((....))..))) | -19.9 | 42.1
86 | GGATCGCGAAAGCGCTCC (((.(((....))).))) | -25.3 | 54.2
87 | GGAAGCCGAAAGGCGTCC (((.(((....))).))) | -14.6 | 61.6
88 | GACTCCCGAAAGGGGTC (((.(((....)))))) | -24.9 | 50.8
89 | GATCCACCATTGGATC ((((((....)))))) | -31.5 | 49.4
90 | GGTTGTGGAAACGTAACC ((((..(....)..)))) | -24.3 | 35.7
91 | GATCCTATAAAGGATC ((((((....)))))) | -38.6 | 51.8
92 | GGGGGTCGAAAGACACCC (((.(((....))).))) | -35.5 | 67.4
